Results from ChEMBL document CHEMBL4014306, “Pyrazolopyrimidines as Potent Stimulators for Transient Receptor Potential Canonical 3/6/7 Channels” (J Med Chem, 2017).

Experiments:
Assay type in all cases: cell-based; call rule not given here
[1] = molecular target: T1, Short transient receptor potential channel 4 (Mus musculus, UniProt Q9QUQ5); assay: Antagonist activity at mouse TRPC4beta expressed in HEK293 cells co-expressing MOR decrease in DAMGO-evoked intracellular calcium level by Fluo-8-AM dye-based fluorescence assay
T1 sequence (Q9QUQ5 whole entry): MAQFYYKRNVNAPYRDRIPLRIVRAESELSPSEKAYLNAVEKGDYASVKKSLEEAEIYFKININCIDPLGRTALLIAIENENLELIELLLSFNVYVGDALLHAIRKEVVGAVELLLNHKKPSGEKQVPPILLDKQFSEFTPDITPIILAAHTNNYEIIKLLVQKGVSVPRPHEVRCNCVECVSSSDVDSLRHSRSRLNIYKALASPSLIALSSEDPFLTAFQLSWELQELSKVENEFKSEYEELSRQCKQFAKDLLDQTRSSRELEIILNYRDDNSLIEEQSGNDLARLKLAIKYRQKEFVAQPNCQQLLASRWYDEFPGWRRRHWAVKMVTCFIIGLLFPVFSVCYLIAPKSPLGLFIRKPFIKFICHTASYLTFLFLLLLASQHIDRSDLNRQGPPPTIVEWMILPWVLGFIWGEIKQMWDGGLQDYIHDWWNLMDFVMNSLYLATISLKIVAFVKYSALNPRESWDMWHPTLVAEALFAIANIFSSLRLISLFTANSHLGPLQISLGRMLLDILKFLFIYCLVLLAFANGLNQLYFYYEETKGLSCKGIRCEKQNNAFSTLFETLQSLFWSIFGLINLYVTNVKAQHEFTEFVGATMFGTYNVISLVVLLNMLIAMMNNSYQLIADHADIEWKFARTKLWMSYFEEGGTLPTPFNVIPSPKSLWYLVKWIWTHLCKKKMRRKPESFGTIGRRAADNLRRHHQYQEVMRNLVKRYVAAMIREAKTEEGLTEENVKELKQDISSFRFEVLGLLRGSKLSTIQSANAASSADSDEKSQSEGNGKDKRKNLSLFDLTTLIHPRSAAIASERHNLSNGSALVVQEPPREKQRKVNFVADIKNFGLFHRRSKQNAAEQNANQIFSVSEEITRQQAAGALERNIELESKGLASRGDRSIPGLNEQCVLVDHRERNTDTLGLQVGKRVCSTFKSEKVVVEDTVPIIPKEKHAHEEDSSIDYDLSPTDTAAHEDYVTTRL
In short: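 MOR/TRPC4β HEK293 cells loaded with Ca2+ dye. Compound given before 1 μM DAMGO. IC50 estimated from one experiment in triplicate.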

[2] = molecular target: T2, Short transient receptor potential channel 6 (Mus musculus, UniProt Q61143); assay: Agonist activity at mouse TRPC6 expressed in HEK293 cells co-expressing Gq11-PLCbeta fused M5 receptor assessed as increase in intracellular calcium level measured for 2.5 mins by Fluo-8-AM dye-based fluorescence assay
T2 sequence (Q61143 whole entry): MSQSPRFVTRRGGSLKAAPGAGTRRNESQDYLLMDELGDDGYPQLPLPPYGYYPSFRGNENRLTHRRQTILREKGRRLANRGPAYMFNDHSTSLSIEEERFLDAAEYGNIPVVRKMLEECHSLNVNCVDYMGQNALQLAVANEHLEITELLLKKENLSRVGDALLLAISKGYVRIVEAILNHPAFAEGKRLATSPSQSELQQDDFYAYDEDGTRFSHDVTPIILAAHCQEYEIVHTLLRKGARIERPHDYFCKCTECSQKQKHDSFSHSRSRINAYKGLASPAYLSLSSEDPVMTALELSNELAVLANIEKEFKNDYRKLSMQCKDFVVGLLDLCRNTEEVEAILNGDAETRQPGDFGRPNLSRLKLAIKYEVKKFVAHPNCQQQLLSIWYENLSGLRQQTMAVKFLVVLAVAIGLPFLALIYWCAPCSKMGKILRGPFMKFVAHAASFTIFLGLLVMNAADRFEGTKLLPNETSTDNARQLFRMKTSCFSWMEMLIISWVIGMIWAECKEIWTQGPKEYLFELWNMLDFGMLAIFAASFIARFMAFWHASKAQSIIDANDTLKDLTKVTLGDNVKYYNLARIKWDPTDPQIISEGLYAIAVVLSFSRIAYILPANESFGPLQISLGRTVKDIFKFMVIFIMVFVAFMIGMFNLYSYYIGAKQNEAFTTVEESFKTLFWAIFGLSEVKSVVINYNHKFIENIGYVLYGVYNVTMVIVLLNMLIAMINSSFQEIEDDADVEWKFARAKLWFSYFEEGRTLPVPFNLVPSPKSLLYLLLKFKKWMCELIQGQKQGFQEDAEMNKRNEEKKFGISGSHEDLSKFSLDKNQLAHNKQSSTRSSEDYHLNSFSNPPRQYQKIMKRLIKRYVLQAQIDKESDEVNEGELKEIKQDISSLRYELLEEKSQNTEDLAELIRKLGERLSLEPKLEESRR

HEK293 = assay: Induction of intracellular calcium level in HEK293 cells at 100 uM measured for 2.5 mins by Fluo-4-AM dye based FLIPR assay; conditions: human, hek293, 2.5 min

IC50 ([1]; read-out: IC50)	EC50 ([2]; read-out: EC50)	IC50 [1]	EC50 [2]	Structure (SMILES)	Activity (HEK293)
10 µM	12.3 µM	–	–	Cc1nn2c(O)cc(C3CCN(C(=O)c4ccc(Br)nc4)CC3)nc2c1-c1ccc(F)cc1	–
–	2 µM	Not Active	–	CCOC(=O)N1CCC(c2cc(O)n3nc(C)c(-c4ccc([N+](=O)[O-])cc4)c3n2)CC1	–
–	–	Not Active	Not Active	Cc1nn2c(O)cc(C3(C)CCN(C(=O)OC(C)(C)C)CC3)nc2c1-c1ccc(F)cc1	–
–	–	Not Active	Not Active	COc1ccc(S(=O)(=O)N2CCC(C)(c3cc(O)n4nc(C)c(-c5ccc(F)cc5)c4n3)CC2)cc1	–
–	–	Not Active	Not Active	Cc1nn2c(O)cc(C3(C)CCN(S(=O)(=O)c4c(F)cccc4F)CC3)nc2c1-c1ccc([N+](=O)[O-])cc1	–
–	–	Not Active	Not Active	COc1ccc(CC(=O)N2CCC(C)(c3cc(O)n4nc(C)c(-c5ccc([N+](=O)[O-])cc5)c4n3)CC2)cc1OC	–

Further lines, the compound ahead of its results:

Structure (SMILES)	IC50 ([1]; read-out: IC50)	EC50 ([2]; read-out: EC50)	IC50 [1]	EC50 [2]	Activity (HEK293)
C[N+](C)(C)CCOC(N)=O.[Cl-] [CARBACHOL]	–	–	–	–	Toxic
CCC(=O)N1CCC(c2cc(O)n3nc(C)c(-c4ccc(F)cc4)c3n2)CC1	35 µM	28.8 µM	–	–	–
CCOC(=O)N1CCC(C)(c2cc(O)n3nc(C)c(-c4ccc([N+](=O)[O-])cc4)c3n2)CC1	–	8 µM	Not Active	–	–
Cc1nn2c(O)cc(C3(C)CCN(C(=O)C(C)(C)C)CC3)nc2c1-c1ccc(F)cc1	–	–	Not Active	Not Active	–
CCC(=O)N1CCC(C)(c2cc(O)n3nc(C)c(-c4ccc(F)cc4)c3n2)CC1	–	–	Not Active	Not Active	–
Cc1nn2c(O)cc(C3CCN(C(=O)C(C)(C)C)CC3)nc2c1-c1ccc(F)cc1	–	–	Not Active	Not Active	–
Cc1nn2c(O)cc(C3CCN(C(=O)OC(C)(C)C)CC3)nc2c1-c1ccc(Cl)cc1	–	–	Not Active	Not Active	–
